In PMC4656071 (Biochemical pharmacology, 2015):

Experiments:
[1] = system: sEH; conditions: cited from earlier work
[2] = Blood level-time course of AEPU and its metabolites after oral dosing in mice; format: in vivo, male swiss webster mice
[3] = In vivo metabolism study of AEPU, rat urine by LC-MS; parameters: species or system rat (Sprague Dawley); conditions: rats, oral 10 mg/kg AEPU, urine 24 h after treatment
[4] = animal models; cited from earlier work
[5] = system: CYP3A4; assay: Recombinant human CYPs incubation, CYP3A4; format: in vitro ADME; conditions: 1 μM AEPU, 20 pmol/ml CYP, 30 min
Outline: (§1)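 Recombinant human CYPs (20 pmol/ml) with 1 μM test compound in 100 mM sodium phosphate pH 7.4, preincubated 5 min at 37 °C. NADPH-generating system added; incubated 0 and 30 min. Stopped with 200 nM internal standard in methanol; LC-MS/MS. Metabolites compared as response-area ratio to internal standard.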

[6] = system: CYP 3A4; format: in vitro ADME, human; conditions: 10 uM ketoconazole, 30 min, 37°C
[7] = system: CYP2D6; assay: Recombinant human CYPs incubation, CYP2D6; format: in vitro ADME; conditions: 1 μM AEPU, 20 pmol/ml CYP, 30 min
Outline: as §1

[8] = 5 mg/kg for mouse and rat, 0.3 mg/kg for dog; cited from earlier work
[9] = format: in vitro ADME, rat, human; conditions: incubated in vitro without NADPH
[10] = molecular target: T1, Human sEH (Homo sapiens, UniProt P34913); assay: sEH activity assay; format: biochemical; conditions: fluorescent assay for sEH inhibition, from Table 3 (human and mouse sEH)
T1 sequence (P34913 1-555): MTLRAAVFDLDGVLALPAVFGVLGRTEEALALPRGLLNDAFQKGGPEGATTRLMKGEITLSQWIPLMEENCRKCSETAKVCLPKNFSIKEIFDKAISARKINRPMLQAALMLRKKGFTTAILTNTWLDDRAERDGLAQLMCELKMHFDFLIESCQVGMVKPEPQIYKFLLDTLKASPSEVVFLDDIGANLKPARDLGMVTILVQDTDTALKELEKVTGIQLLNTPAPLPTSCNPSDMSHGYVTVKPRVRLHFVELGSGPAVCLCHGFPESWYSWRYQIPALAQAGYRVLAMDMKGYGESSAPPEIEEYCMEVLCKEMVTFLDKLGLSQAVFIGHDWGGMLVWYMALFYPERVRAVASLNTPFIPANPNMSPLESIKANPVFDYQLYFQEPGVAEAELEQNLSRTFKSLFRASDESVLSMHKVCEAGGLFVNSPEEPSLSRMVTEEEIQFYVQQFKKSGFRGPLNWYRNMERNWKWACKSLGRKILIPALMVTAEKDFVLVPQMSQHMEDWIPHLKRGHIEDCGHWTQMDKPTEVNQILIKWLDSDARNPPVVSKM

SMILES: O=C(O)CCCNC(=O)NC12CC3CC(CC(C3)C1)C2 [4-(3-adamantan-1-yl-ureido)butanoic acid]
- inhibitory potency on sEH (in words) [1]: very weak

SMILES: O=C(O)CCNC(=O)NC12CC3CC(CC(C3)C1)C2 [M15, 3-(3-adamantyl-ureido)-propanoic acid]
- blood level 6 hours post administration ([2]; oral 10 mg/kg AEPU, mouse whole blood, 6 hours): under the detection limitation
- occurrence in rat urine [3]: major metabolite

SMILES: CCOCCOCCOCCCCCNC(=O)NC12CC3CC(CC(C3)C1)C2 [AEPU, 1-adamantan-1-yl-3-(5-(2-(2-ethoxyethoxy)ethoxy)pentyl)urea]
- blood level of AEPU through the whole time course [4]: undetectable
- role of CYP3A4 in the in vitro metabolism of AEPU [5]: major enzyme
- metabolism in vivo (in words) ([2]; oral 10 mg/kg, multiple metabolites observed after 30 minutes): metabolized rapidly
- metabolism of AEPU in human liver S9 fraction with ketoconazole [6]: ceased
- role of CYP2D6 in the in vitro metabolism of AEPU [7]: minor enzyme
- area under curve after oral administration, comparison of species [8]: largest area under curve for dog, and then rat, while under detection limitation for mouse
- metabolite formation in vitro without NADPH [9]: failed to generate metabolites

SMILES: CCOCCOCCOCCCCCNC(=O)NC12CC3CC(CC(O)(C3)C1)C2 [M2]
- potency lower compared to AEPU [10]: 30–100 fold
